Where two headings read alike, the source gives them in different places.
What was measured:
CYP2C19 = CYP2C19 contribution to selumetinib clearance; parameters: species or system human
[1] = cited from earlier work
[2] = Madin-Darby Canine Kidney II permeability measurement; type: in vitro ADME; conditions: dog, MDCK
P-glycoprotein (P-gp) = assay: P-gp transport kinetics; type: in vitro ADME; conditions: not told
Outline: (§1)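 Intestinal P-gp kinetics were estimated by the Troutman–Thakker approach, assuming one-site saturable Michaelis–Menten kinetics, with intrinsic clearance derived from Jmax and Km. The values were placed at the intestinal apical site (ADAM absorption, minimal PBPK) and at the hepatic canalicular site (full PBPK, tissue:plasma Kp 0.4).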

P‐glycoprotein (P‐gp) = assay: P-gp transport kinetics; type: in vitro ADME
Outline: as §1

[3] = adults with solid tumors; cited from earlier work
[4] = Blood-to-plasma ratio and plasma protein binding; type: in vitro ADME
CYP3A = CYP3A contribution to selumetinib clearance; parameters: species or system human
[5] = cited from earlier work; remark: listed apart in the source
[6] = Physicochemical parameters
[7] = single oral dose, healthy adult subjects; cited from earlier work
[8] = cited from earlier work; remark: listed apart in the source
[9] = PBPK model absorption/distribution input parameters; parameters: species or system human; conditions: Estimated based on observed Cmax and PK profile (Study NCT02093728)
Outline: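 Minimal 4-compartment PBPK model in Simcyp v17 with first-order absorption and a single adjusting compartment (intercompartmental clearance 8 L/h, from a population PK model). Compartment volume was fitted to observed Cmax and profile from a healthy-volunteer trial: 10 × 10 virtual subjects aged 18–44 years given a single oral 25 mg dose.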

[10] = coadministration with rifampicin vs selumetinib alone; cited from earlier work

Cn1cnc2c(F)c(Nc3ccc(Br)cc3Cl)c(C(=O)NOCCO)cc21 [selumetinib]
CYP2C19 CLint (CYP2C19; Retrograde from CLpo 19.6 L/h, fm 15%): 3.335 µL/min/pmol | fm (fraction metabolized) by CYP2C19 (CYP2C19; assigned according to DDI study with fluconazole): 15% | observed exposure (AUC from time 0 to 12 hours) ([1]; SPRINT phase 2 cohort, 25 mg/m^2): 2009 ng·h/mL | maximum tolerated dose ([1]; pediatric SPRINT phase 1, twice daily): 25 mg/m^2 | terminal elimination half‐life ([1]; pediatric patients, single oral dose): ≈ 6 hours | Papp [2]: 37.7 ×10⁻⁶ cm/s | Km (P-glycoprotein (P-gp)): 15.8 µM | maximal carrier‐mediated flux (Jmax) (P‐glycoprotein (P‐gp); estimated, one‐site Michaelis‐Menten saturable kinetics): 9.9 pmol/min | P‐gp intrinsic clearance (P‐glycoprotein (P‐gp); from Jmax and Km): 0.62 µL/min | maximum tolerated dose [3]: 75 mg | B:P (blood‐to‐plasma ratio) ([4]; Report KPJ003): 0.625 | fraction unbound ([4]; plasma): 0.016 | CYP3A CLint (CYP3A; Retrograde from CLpo 19.6 L/h, fm 25%): 0.568 µL/min/pmol | fm (fraction metabolized) by CYP3A (CYP3A; assigned according to DDI study with itraconazole): 25% | fraction of absorption (Oral dose → First pass) ([5]; oral dose): > 71% | dose eliminated as unchanged in urine ([5]; renal elimination): < 1 % of dose | logP [6]: 3.88 | absolute (oral) bioavailability [7]: 62% | Observed geomean AUC (CV%) ([8]; 25 mg dose+fluconazole): 1770 ng·h/mL | Observed geomean AUC (CV%) ([8]; 25 mg dose+itraconazole): 1760 ng·h/mL | Observed geomean AUC (CV%) ([8]; 25 mg single oral dose alone, healthy volunteers): 1180 ng·h/mL | Vsac (volume of single adjusting compartment) [9]: 1 L/kg | decrease in AUC [10]: 51% | reduction in Cmax [10]: 26%

Source: PMC9290801 (Journal of Clinical Pharmacology, 2021)
